# Experimental data reported in ChEMBL document CHEMBL4257493, “Discovery of 7-hydroxyaporphines as conformationally restricted ligands for beta-1 and beta-2 adrenergic receptors” (Medchemcomm, 2018).
# Calls of active or inactive are those of the source. No cut-off for these calls is given here.
# What was measured:
# [1] = biological target: T1, Beta-3 adrenergic receptor (Homo sapiens, UniProt P13945); test: Displacement of [3H]-CGP-12177 from human beta3-adrenergic receptor
# [2] = biological target: 5-hydroxytryptamine receptor 7 (Homo sapiens, UniProt P34969); test: Binding affinity to 5-HT7 receptor (unknown origin) assessed as inhibition of radioligand binding by radioligand competition binding assay
# [3] = biological target: T2, 5-hydroxytryptamine receptor 1B (Homo sapiens, UniProt P28222); test: Binding affinity to 5-HT1B receptor (unknown origin) assessed as inhibition of radioligand binding at 10 uM by radioligand competition binding assay
# [4] = biological target: Sodium-dependent noradrenaline transporter (Homo sapiens) (UniProt P23975); test: Binding affinity to NET (unknown origin) assessed as inhibition of radioligand binding by radioligand competition binding assay; conditions: concentration not given here
# [5] = biological target: Sodium-dependent serotonin transporter (Homo sapiens) (UniProt P31645); test: Binding affinity to SERT (unknown origin) assessed as inhibition of radioligand binding by radioligand competition binding assay; conditions: concentration not given here
# [6] = biological target: T1, Beta-3 adrenergic receptor; test: Binding affinity to andrenergic beta3 receptor (unknown origin) assessed as inhibition of radioligand binding at 10 uM by radioligand competition binding assay
# [7] = biological target: Translocator protein (Homo sapiens) (UniProt P30536); test: Binding affinity to PBR (unknown origin) assessed as inhibition of radioligand binding by radioligand competition binding assay; conditions: concentration not given here
# [8] = biological target: T2, 5-hydroxytryptamine receptor 1B; test: Binding affinity to 5-HT1B receptor (unknown origin) assessed as inhibition of radioligand binding by radioligand competition binding assay
# [9] = biological target: 5-hydroxytryptamine receptor 1A (Homo sapiens, UniProt P08908); test: Binding affinity to 5-HT1A receptor (unknown origin) assessed as inhibition of radioligand binding by radioligand competition binding assay
# [10] = biological target: Muscarinic acetylcholine receptor M2 (Homo sapiens) (UniProt P08172); test: Binding affinity to muscarinic M2 receptor (unknown origin) assessed as inhibition of radioligand binding by radioligand competition binding assay; conditions: concentration not given here
# [11] = biological target: D(1A) dopamine receptor (Homo sapiens) (UniProt P21728); test: Binding affinity to dopamine D1 receptor (unknown origin) assessed as inhibition of radioligand binding by radioligand competition binding assay; conditions: concentration not given here
# [12] = biological target: Alpha-2C adrenergic receptor (Homo sapiens) (UniProt P18825); test: Binding affinity to andrenergic alpha2C receptor (unknown origin) assessed as inhibition of radioligand binding by radioligand competition binding assay; conditions: concentration not given here
# [13] = biological target: D(3) dopamine receptor (Homo sapiens) (UniProt P35462); test: Binding affinity to dopamine D3 receptor (unknown origin) assessed as inhibition of radioligand binding by radioligand competition binding assay; conditions: concentration not given here
# [14] = biological target: T3, Beta-1 adrenergic receptor (Homo sapiens, UniProt P08588); test: Antagonist activity at human beta1-adrenergic receptor expressed in CHO-K1 cells assessed as decrease in isoproterenol-induced cAMP accumulation after 15 mins by HTRF assay; assay type: functional, cell-based
# Method in brief: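 Run as a contract service: human beta1 receptor in CHO-K1 cells, with antagonist mode against isoproterenol-stimulated cAMP. Incubation 15 min at 37 °C in HBSS with 5 mM HEPES, 0.1% BSA and 100 µM IBMX, pH 7.4, in 0.40% DMSO vehicle. cAMP accumulation read by HTRF; dose-response curves.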
# [15] = biological target: 5-hydroxytryptamine receptor 2B (Homo sapiens, UniProt P41595); test: Binding affinity to 5-HT2B receptor (unknown origin) assessed as inhibition of radioligand binding at 10 uM by radioligand competition binding assay
# [16] = biological target: Muscarinic acetylcholine receptor M4 (Homo sapiens) (UniProt P08173); test: Binding affinity to muscarinic M4 receptor (unknown origin) assessed as inhibition of radioligand binding by radioligand competition binding assay; conditions: concentration not given here
# [17] = biological target: T3, Beta-1 adrenergic receptor; test: Displacement of [3H]-CGP-12177 from human beta1-adrenergic receptor
# [18] = biological target: 5-hydroxytryptamine receptor 2A (Homo sapiens) (UniProt P28223); test: Binding affinity to 5-HT2A receptor (unknown origin) assessed as inhibition of radioligand binding by radioligand competition binding assay; conditions: concentration not given here
# [19] = biological target: T4, Beta-2 adrenergic receptor (Homo sapiens, UniProt P07550); test: Agonist activity at human beta2-adrenergic receptor expressed in CHO-K1 cells assessed as increase in cAMP accumulation after 20 mins by HTRF assay; assay type: functional, cell-based
# Method in brief: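 Human β2 receptor expressed in CHO cells; cAMP accumulation read out by HTRF. Vehicle 0.40% DMSO. Incubated 20 minutes at 37°C in HBSS, 5 mM HEPES, 0.1% BSA, 100 μM IBMX, pH 7.4. Performed by a contract screening service.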
# [20] = organism: Homo sapiens; test: Binding affinity to sigma2 receptor (unknown origin) assessed as inhibition of radioligand binding by radioligand competition binding assay; conditions: concentration not given here
# [21] = biological target: Alpha-2A adrenergic receptor (Homo sapiens, UniProt P08913); test: Binding affinity to andrenergic alpha2A receptor (unknown origin) assessed as inhibition of radioligand binding by radioligand competition binding assay
# [22] = biological target: D(4) dopamine receptor (Homo sapiens) (UniProt P21917); test: Binding affinity to dopamine D4 receptor (unknown origin) assessed as inhibition of radioligand binding by radioligand competition binding assay; conditions: concentration not given here
# [23] = biological target: Alpha-2B adrenergic receptor (Homo sapiens, UniProt P18089); test: Binding affinity to andrenergic alpha2B receptor (unknown origin) assessed as inhibition of radioligand binding by radioligand competition binding assay
# [24] = biological target: Sigma non-opioid intracellular receptor 1 (Homo sapiens) (UniProt Q99720); test: Binding affinity to sigma1 receptor (unknown origin) assessed as inhibition of radioligand binding by radioligand competition binding assay; conditions: concentration not given here
# [25] = biological target: 5-hydroxytryptamine receptor 1A (Homo sapiens) (UniProt P08908); test: Binding affinity to 5-HT1A receptor (unknown origin) assessed as inhibition of radioligand binding at 10 uM by radioligand competition binding assay
# [26] = biological target: Alpha-1D adrenergic receptor (Homo sapiens) (UniProt P25100); test: Binding affinity to andrenergic alpha1D receptor (unknown origin) assessed as inhibition of radioligand binding by radioligand competition binding assay; conditions: concentration not given here
# [27] = biological target: 5-hydroxytryptamine receptor 5A (Homo sapiens) (UniProt P47898); test: Binding affinity to 5-HT5A receptor (unknown origin) assessed as inhibition of radioligand binding by radioligand competition binding assay; conditions: concentration not given here
# [28] = biological target: T1, Beta-3 adrenergic receptor; test: Binding affinity to andrenergic beta3 receptor (unknown origin) assessed as inhibition of radioligand binding by radioligand competition binding assay
# [29] = biological target: T4, Beta-2 adrenergic receptor; test: Antagonist activity at human beta2-adrenergic receptor expressed in CHO-K1 cells assessed as decrease in procaterol-induced cAMP accumulation after 20 mins by HTRF assay; assay type: functional, cell-based
# Method in brief: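 Contract functional assay on human beta2 receptor expressed in CHO cells, with antagonist mode against agonist-stimulated cAMP. Incubation 20 min at 37 °C in HBSS, 5 mM HEPES, 0.1% BSA, 100 µM IBMX, pH 7.4, with 0.40% DMSO vehicle. HTRF quantitation of cAMP accumulation; dose-response curves.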
# [30] = biological target: Kappa-type opioid receptor (Homo sapiens) (UniProt P41145); test: Binding affinity to KOR (unknown origin) assessed as inhibition of radioligand binding by radioligand competition binding assay; conditions: concentration not given here
# [31] = biological target: Alpha-1B adrenergic receptor (Homo sapiens) (UniProt P35368); test: Binding affinity to andrenergic alpha1B receptor (unknown origin) assessed as inhibition of radioligand binding by radioligand competition binding assay; conditions: concentration not given here
# [32] = biological target: 5-hydroxytryptamine receptor 6 (Homo sapiens, UniProt P50406); test: Binding affinity to 5-HT6 receptor (unknown origin) assessed as inhibition of radioligand binding by radioligand competition binding assay
structure (smiles),measurement,setting,value
COc1cc2c3c(c1OC)-c1ccccc1[C@@H](O)[C@@H]3NCC2,IC50,[1],240 nM
same,Ki,[2],120 nM
same,inhibition,[3],> 50%
same,inhibition,[4],< 50%
same,inhibition,[5],< 50%
same,inhibition,[6],> 50%
same,inhibition,[7],< 50%
same,Ki,[8],1210 nM
same,Ki,[9],71 nM
same,inhibition,[10],< 50%
same,inhibition,[11],< 50%
same,inhibition,[12],< 50%
same,inhibition,[13],< 50%
same,IC50,[14],17 nM
same,inhibition,[15],> 50%
same,inhibition,[16],< 50%
same,IC50,[17],1.7 nM
same,inhibition,[18],< 50%
same,Activity,[19],inactive
same,inhibition,[20],< 50%
same,Ki,[21],1150 nM
same,inhibition,[22],< 50%
same,Ki,[23],571 nM
same,inhibition,[24],< 50%
same,inhibition,[25],> 50%
same,inhibition,[26],< 50%
same,inhibition,[27],< 50%
same,Ki,[28],308 nM
same,IC50,[29],6.9 nM
same,inhibition,[30],< 50%
same,inhibition,[31],< 50%
same,Ki,[32],862 nM
